This is an account of results in ChEMBL document CHEMBL1123722, “Comparative antitumor studies on platinum(II) and platinum(IV) complexes containing 1,2-diaminocyclohexane” (J Med Chem, 1987).

The subject of one test is B16. The experiment in a line: Antitumor activity against B16 tumor ascite cells implanted ip in BDF1 mice was determined at a dose of 1.6-2 mg/kg. It is filed as functional, organism-based. The conditions noted are these: Mus musculus.
Another test concerns L1210. The experiment in a line: Antitumor activity against 10E6 L1210 ascites cells implanted ip in CDF1 mice was determined after a dose of 6-10 mg/kg. The test is classed as functional, organism-based. The following applies: Mus musculus. In short, it runs like this: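 CDF1 mice implanted with 1 × 10⁶ L1210 ascites cells ip. Complexes were suspended in 0.9% NaCl with a drop of Tween 80 and given ip on day 1 after tumor inoculation. Groups were five treated mice and 10 leukemic controls. Mice were observed daily. Activity is % T/C: median survival time of treated ÷ untreated controls × 100.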

Turning to CISPLATIN, the T/C worked out at 167% in the test on B16 and 150% with L1210.
